Source: the EternaBench riboswitch data

System: MS2 coat protein
Test: apparent Kd, MS2 coat protein; higher = weaker binding; RNA-MaP array; FMN 200 µM where present
Procedure, shortened: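 SNAP-549-labelled MS2 coat protein, doubled from 0.7 or 1.5 nM to 3 µM, was titrated over designs transcribed by stalled E. coli RNA polymerase on Illumina sequencing-chip clusters. Titrations were run without and then with constant ligand in 100 mM Tris-HCl pH 7.5, 80 mM KCl, 4 mM MgCl2, BSA, DTT, yeast tRNA and Tween-20. The apparent Kd is the median of filtered per-cluster fits to green signal normalised to red-channel RNA signal and control-cluster median Fmax.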

[1] = designed as: OFF switch for flavin mononucleotide, no ligand
[2] = ligand present: flavin mononucleotide, designed as: OFF switch for flavin mononucleotide
[3] = designed as: ON switch for flavin mononucleotide, no ligand
[4] = ligand present: flavin mononucleotide, designed as: ON switch for flavin mononucleotide

| Sequence | apparent Kd [1] [nM] | apparent Kd [2] [nM] | apparent Kd [3] [nM] | apparent Kd [4] [nM] |
| --- | --- | --- | --- | --- |
| GAAUAAUUGAUCCAAUUUAUCUACAUGAGGAUCACCCAUGUGCAGGAUAUCGUAAUAUUUAAUUACGAGAAGGGCAAGAACGGU | 281 | 425 |  |  |
| GAAUAAUUGAUCCAUUUUUAAAACAUGAGGAUCACCCAUGUGCAGGAUAUCGAUAGUUUUAGAUUCGAGAAGGGCAAGAACUGU | 88.2 | 149 |  |  |
| GAAUAUUCGUUGUACAUGAGGAUCACCCAUGUGACUUGACAUGAGGAUAUGGAUUCUAAUUGGAUCCAGAAGGCAUGAAUAUUC |  |  | 122 | 31.5 |
| GAAUAUUCGUUGUACAUGAGGAUCACCCAUGUGACUUUACAUGAGGAUAUGGAUUCUAAUUGGAUCCAGAAGGCAUGAAUAUUC |  |  | 171 | 35 |
| GACAAACAUGAGGAUCACCCAUGUUCAGACGAACAAGGAUAUGUGUGGAAACCAUACUAUACAGAAGGUGUCUGUC |  |  | 48.6 | 31.1 |
| GACAAGGGAGGAUAUGCACAAGGGAUAUCUGACAUGCCGAUACAUGAGGAUCACCCAUGUAGAAGGCCCGAAUA | 11.4 | 18.3 |  |  |
| GACACGUGAGGAUAUACAUGAGGAUCACCCAUGUAAGUACACGUGGCUGUUCCUGCAUGUAGAAGGCACGCAUU | 22.8 | 17.2 |  |  |
| GACAGGGAUUCAGGAUAUAUUAGCCGAGGCCGAGUAGAAGGGAAAUCCUGACAUGAGGAUCACCCAUGUCGACCCGCCUUCCUU |  |  | 50.7 | 51.9 |
| GACAUACAUGAGGAUCACCCAUGUUCAAGCGGACAAGGAUAUGUGUGGAAACCAUACUAUACAGAAGGUGUCUGUC |  |  | 25.9 | 17.1 |
| GACAUGAGGAUCACCCAUGUACAUGAGGAUCACCCAUGUUCUGAGGAUAUAGAUGAGGAUCACCUCUAGAAGGCAGCGCGCGCG | 251 | 202 |  |  |
| GACAUGAGGAUCACCCAUGUCCGGGCCAAAAGAAGAAAUACCAGAAGGACCGGCAGAAAUGAGCGGUAGGAUAUGGGAUUCGUG |  |  | 36.7 | 12.1 |
| GACAUGGUCCAGAAGGGCUAUUUAUUUAAGUACGAUUUAGAACAGCAUAGCAGGAUAUGGCUAACAUGAGGAUCACCCAUGUUC |  |  | 19.3 | 11.9 |
| GACAUUGGCAAGAAGGCAAACAUGAGGAUCACCCAUGUUCUGUAUGUAUAUUGAGGAUAUUGCCAAUGUAUGUGGAUCACCCAA | 9.44 | 8.28 |  |  |
| GACCGCGAGGGAGGAUAUGGAGCCUUAUUGGCUCCAGAAGGUCCAUAAGGGACAUGAGGAUCACCCAUGUGGGUUGAAGCGGUC |  |  | 155 | 57.2 |
| GACCGUCACAAUAACCGGUUGAACGAGGAUAUGAUCACUGGGCCUGCACAUGAGGAUCACCCAUGUCAGAAGGCGUUCAGUCCC | 5.53 | 16.4 |  |  |
| GACGGGAAUGAGAAGGGUCACAUGAGGAUCACCCAUGUGCUCUUCGCCGUGACAGGAUAUCAUUGCCGCCAGGUUAGAUUUUUG | 7.87 | 22.3 |  |  |
| GACGGGCAGCUCGUGAUCCCAUCGCCAGAAGGGCCACAUGAGGAUCACCCAUGUCGUAAAACAAGGCAGGAUAUGGCAGGGAAC |  |  | 9.93 | 5.21 |
| GACGGGUGGGUAGGAUAUGGCUAUGUCUCAUUGCUAGAAGGACCAGCUGCUACAUGAGGAUCACCCAUGUCGUAGUGCACCCAG |  |  | 189 | 13.1 |
| GACUCGCGCACAGGAUAUCCACGGAGCGGACGCGGAGAAGGGUGACAUGAGGAUCACCCAUGUACGUGAGUCUAGAUCACUUCC |  |  | 76.8 | 22.5 |
| GACUGACGAGGAUAUACAUGAGGAUCACCCAUGUAAGAUCAGCGACUUCGGUCGCAAUGUAGAAGGCGUCAGUC | 28.2 | 326 |  |  |
| GACUGCUGAGGAUAUACAUGAGGAUCACCCAUGUGCUUCAGUAUCGAAAGAUACAUUGGUAGAAGGUGGUAGUC | 13.4 | 21.4 |  |  |
| GACUGGCAGCUAGGAUAUGGGCGAUCACAUGAGGAUCACCCAUGUCAACAUCAAAACAAGAUUAACCAGAAGGAGCCGCGGGCU |  |  | 17.3 | 49.7 |
| GACUUGGCUACAUGAGGAUCACCCAUGUUUGACUGGAUCGAUCAGGAUAUAGUAAUUUGCAACAAUUAGAAGGGAUAUUUACGG |  |  | 65.9 | 56.9 |
| GAGAAGAGGGAAGGAUAUACAUGAGGAUCACCCAUGUAGAUAGGUUUAAUAGGUUGUUGUAGUUUGUAGAAGGUCCGGUUUGUU | 17.8 | 16.7 |  |  |
| GAGAUGUGAGGAUAUCUAGACCGCGGCAGAGCUGCGGUCCGAGAGAAGGCACAUGAGGAUCACCCAUGUGAUGA | 57 | 207 |  |  |
| GAGCCUCCGUAGAAGGCCGCGGAAUCCGAACGCGGAGGAUAUACAUGAGGAUCACCCAUGUGAAAGUGGAACGAUAAAACGCUU | 14.7 | 47.2 |  |  |
| GAGCGAAAGCUCAAUGUCGAUAGCAGAAGGACAUCCAACAACAUGAAAACAUGAGGAUCACCCAUGUAGGAUAUGCUAUCGACU | 6.8 | 7.4 |  |  |
| GAGCGAAAGCUCAAUGUCGAUAGCAGAAGGACAUCCUUAAACAUGAAAACAUGAGGAUCACCCAUGUAGGAUAUGCUAUCGACU | 7.31 | 9.1 |  |  |

| Sequence | apparent Kd [1] [nM] | apparent Kd [2] [nM] | apparent Kd [3] [nM] | apparent Kd [4] [nM] |
| --- | --- | --- | --- | --- |
| GAGCGAAAGCUCAAUGUCGAUAGCAGAAGGACAUGUAAAUACAUGAAAACAUGAGGAUCACCCAUGUAGGAUAUGCUAUCGACU | 5.46 | 12.7 |  |  |
| GAGCGGGAAACAUGAGGAUCACCCAUGUGAUGAAUCCUCACAUAGGAUAUCCACACGAGAAGUGUGGAGAAGGAUGACCCGGUC | 1120 | 1700 |  |  |
| GAGUACUUAGGAUAUACAUGAGGAUCACCCAUGUCUAGGCGGCGCUGGGUCCCUCGCAGUAGAAGGAAGCGCUG | 24.6 | 42.3 |  |  |
| GAGUAGUUAAAAGGAUAUUGAUUAUUGUAGGAUCAAGAAGGUUUUAACAUGAGGAUCACCCAUGUAGGACUAUUCCUGUGAAAA |  |  | 15.6 | 12.7 |
| GAGUAGUUGAUAGGAUAUUGAUUGUUAUAGGAUCAAGAAGGAUCUAACAUGAGGAUCACCCAUGUAGGACUAUUCCUGUGUAUC |  |  | 22.1 | 19.2 |
| GAGUAGUUGGAAGGAUAUCGAUUGUUAUAGAAUCGAGAAGGUCCUAACAUGAGGAUCACCCAUGUAGGACUAUUCCUGUGUAUC |  |  | 11.3 | 9.64 |
| GAGUGACAUGAGGAUCACCCAUGUGAGGAUAUCGGCCGGACCUUGUUAGCUUCCACCGCGAGAAGGCACAUCGG | 23.3 | 27.9 |  |  |
| GAGUGACAUGAGGAUCACCCAUGUGAGGAUAUCGGCCGGACCUUGUUAGCUUCCGCCGCGAGAAGGCACAUCGG | 71.8 | 157 |  |  |
| GAGUGGAAGGCCGCUACAUGAGGAUCACCCAUGUGCUAAGCACAGGAUAUCGCGCUGGCCCGGCGCGAGAAGGGUGACGGCCUG |  |  | 674 | 324 |
| GAGUGGUUGGGAGGAUAUGCAUUGUUAUUAAAUGCAGAAGGUUUUAACAUGAGGAUCACCCAUGUAGGACUAUUCCUGUGUUUC |  |  | 17.4 | 14.6 |
| GAGUGUACGGAGGAUAUGUUAUACGAUGACCGAACAGAAGGCCGAACAUGAGGAUCACCCAUGUGUCUUCUAGG | 16 | 22.8 |  |  |
| GAUACACAUGAGGAUCACCCAUGUCGUAUGACAUGAGGAUAUGUACAGACUUCGGUCUGUACAGAAGGCAUGUGUC |  |  | 115 | 199 |
| GAUAGGACAGAGAAGGACAUAGCUAGAGAUACUAGCAUAUGAACCUCUACAUGAGGAUCACCCAUGUAGGAUAUCUGUCCUAUC | 6.07 | 6.21 |  |  |
| GAUAUAGUUGAGAAGGGAAGGGCACAGUCCUCUCUAAAACUACAUGAGGAUCACCCAUGUGGCUUUCAGGAUAUCAGCGCUAAA | 22.5 | 109 |  |  |
| GAUCAAAACACUCCUUACACUACAUGAGGAUCACCCAUGUAGCAGGAUAUCGUUGCUCCUCGCUGCGAGAAGGGCUACGGGCGG | 8.02 | 13.8 |  |  |
| GAUCAACAUGAGGAUCACCCAUGUGAGGAUAUGAUACUAUGUACUUCGGUACAUAGUAUCAGAAGGCAUUAGGA | 51.8 | 39.6 |  |  |
| GAUCCUUAAGUCAGGAUAUCAAGCAAACUCUAAAUUGAGAAGGGACAUGAGGAUCACCCAUGUCACCGAAAUAA | 14.7 | 16.2 |  |  |
| GAUCGACCUGAGAAGGCACAUGAGGAUCACCCAUGUUGAACCAUACAUGCCACAAAGUGGCAGUGUGAGGAUAUCAGGUCGAUC | 5.81 | 8.34 |  |  |
| GAUCUGACAGGAUAUACAUGAGGAUCACCCAUGUACGAGCUAGCGAAAGCUAGCUCAGGUAGAAGGGUCAGAUC | 12.3 | 16.4 |  |  |
| GAUGAGAGAGGAUAUACAUGAGGAUCACCCAUGUAAUUUUCGGACAUGGAAGCUGGAUGUAGAAGGCUCGCAUG | 20 | 46.2 |  |  |
| GAUGAGGUAGGAUAUACGAGAAGAUAGGGUAGAUAGAGAACACAUGAGGAUCACCCAUGUAGAAGGACCAGUAG | 25.3 | 55.7 |  |  |
| GAUGCACAUGAGAAGGCGAUCAUGAAACAUGAUCGAGGAUAUCAUGUAAACAUGAGGAUCACCCAUGUAUGGGUAAAGUGCAUC |  |  | 446 | 32 |
| GAUGCGAAUGUGAGGAUAUCGGAGUAUUUAAACUCUGAGAAGGCACAUGAGGAUCACCCAUGUCCGUGCGUCUA | 506 | 130 |  |  |
| GAUGGAGAGCAGGAUAUCUUGGGUAAGCAUCAUAGAGAAGGGCUCACAUGAGGAUCACCCAUGUGGUCCAAGAA | 14.2 | 56 |  |  |
| GAUUCACAUGAGGAUCACCCAUGUGAGGAUAUAGUGCAAGAGGUGGAUGCCCACCUCCCUAGAAGGCACACGGG | 28.6 | 24 |  |  |
| GCAAAGCCUGACAUGAGGAUCACCCAUGUUAGAUUGUUAUGUCAGGAUAUUGUCUAGAAACUAGACAAGAAGGGAUGCUUUGCU |  |  | 421 | 25.3 |
| GCAAAGCCUGACAUGAGGAUCACCCAUGUUAGAUUGUUAUGUCAGGAUAUUGUCUAGACACUAGACAAGAAGGGAUGCUUUGCA |  |  | 386 | 38.4 |
